Assay results published in ChEMBL document CHEMBL2401723, “Optimization of the electrophile of chloronitrobenzamide leads active against Trypanosoma brucei” (Bioorg Med Chem Lett, 2013).
Converted amounts (≈) assume the structure as drawn.

Tests used:
[1] = test system: Trypanosoma brucei gambiense; experiment: Antitrypanosomal activity against Trypanosoma brucei gambiense STIB930 assessed as parasite growth inhibition after 48 hrs by Cell-Titer Glo assay; assay type: functional, organism-based; conditions: STIB930, 48 h
Method in brief: (§1)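 Parasites exposed to a 10-point threefold dilution series added by pin transfer, lowest final concentration 0.5 nM, final DMSO 0.2%; EC50 from the series, mean of two experiments.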

[2] = Permeability of the compound by PAMPA; assay type: ADME; conditions: for Papp: read-out: permeability
Method in brief: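 Passive permeability by parallel artificial membrane assay (pION implementation), measured against PBS pH 7.4 sink buffer.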

[3] = test system: Trypanosoma brucei rhodesiense; experiment: Antitrypanosomal activity against wild type Trypanosoma brucei rhodesiense STIB900 assessed as parasite growth inhibition after 48 hrs by Cell-Titer Glo assay; assay type: functional, organism-based; conditions: STIB900, 48 h; method in brief: as §1
[4] = Kinetic solubility in PBS buffer at pH 7.4 after 18 hrs by UV-spectroscopic analysis; assay type: physicochemical; conditions: PBS buffer, pH 7.4; read-out: Kinetic_solubility
[5] = test system: BJ; experiment: Cytotoxicity against human BJ cells assessed as growth inhibition after 72 hrs by Cell-Titer Glo assay; assay type: cell-based
Method in brief: (§2)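 Human cell lines (Raji Burkitt's lymphoma, BJ immortalized foreskin fibroblast, HEK293 embryonic kidney, HepG2) exposed 72 h to a 10-point threefold dilution series by pin transfer, lowest final 0.5 nM, final DMSO 0.2%; proliferation run in triplicate, EC50 derived.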

[6] = test system: Raji; experiment: Cytotoxicity against human Raji cells assessed as growth inhibition after 72 hrs by Cell-Titer Glo assay; assay type: cell-based; method in brief: as §2
[7] = test system: HepG2; experiment: Cytotoxicity against human HepG2 cells assessed as growth inhibition after 72 hrs by Cell-Titer Glo assay; assay type: cell-based; conditions: HepG2, 72 h; method in brief: as §2
[8] = test system: HEK293; experiment: Cytotoxicity against HEK293 cells assessed as growth inhibition after 72 hrs by Cell-Titer Glo assay; assay type: cell-based; conditions: Homo sapiens, HEK293, 72 h; method in brief: as §2
[9] = test system: Trypanosoma brucei brucei; experiment: Antitrypanosomal activity against Trypanosoma brucei brucei assessed as parasite growth inhibition after 48 hrs by Cell-Titer Glo assay; assay type: functional, organism-based
[10] = test system: Trypanosoma brucei brucei; experiment: Antitrypanosomal activity against Trypanosoma brucei brucei assessed as parasite growth inhibition; assay type: functional, organism-based
[11] = Half life in human liver microsomes; assay type: ADME, Microsome
[12] = Half life in mouse liver microsomes; assay type: ADME, Microsome

For `Cc1ccc(-c2nc3ccccc3o2)cc1NC(=O)c1cnccc1Cl`, the EC50 [1] was 0.17 µM, the Papp [2] was 646 ×10⁻⁶ cm/s and the EC50 [3] was 0.12 µM. The solubility kinetic at 18 h [4] was 0.51 µM (≈ 0.186 µg/mL), the EC50 [5] was > 25 µM and the EC50 [6] was > 25 µM. For the same compound, the EC50 [7] was > 25 µM, the EC50 [8] was > 25 µM and the EC50 [9] was 0.18 µM.
In the case of `C/C=C/C(=O)Nc1cccc(-c2nc3ccccc3s2)c1`, the permeability [2] is reported as 1640 ×10⁻⁶ cm/s, the solubility kinetic at 18 h [4] is reported as 0.11 µM (≈ 0.0324 µg/mL) and the EC50 [5] is reported as > 25 µM. The EC50 [6] was > 25 µM, the EC50 [7] was > 25 µM and the EC50 [8] was > 25 µM. For the same compound, the EC50 [9] was > 33 µM.
For `O=C(Nc1cc(-c2nc3ccccc3o2)ccc1F)c1cnccc1Cl`, the Papp [2] was 258 ×10⁻⁶ cm/s, the solubility kinetic at 18 h [4] was 0.13 µM (≈ 0.0478 µg/mL) and the EC50 [5] was > 25 µM. The EC50 [6] was > 25 µM, the EC50 [7] was > 25 µM and the EC50 [8] was > 25 µM. The EC50 [9] was 0.44 µM.
In the case of `O=C(Nc1cccc(-c2nc3ccccc3s2)c1)c1ccc(Cl)nc1Cl`, the Papp [2] is reported as 104 ×10⁻⁶ cm/s, the solubility kinetic at 18 h [4] is reported as 0.35 µM (≈ 0.14 µg/mL) and the EC50 [5] is reported as > 25 µM. The EC50 [6] was > 25 µM, the EC50 [7] was > 25 µM and the EC50 [8] was > 25 µM. It also gave an EC50 [9] of 11 µM.
With `Cc1ccc(-c2nc3ccccc3s2)cc1NC(=O)c1cc([N+](=O)[O-])c(N2CCNCC2)cc1Cl` the EC50 [10] was 0.027 µM.
For `O=C(Nc1cccc(-c2nc3ccccc3s2)c1)c1cnc(Cl)s1`, the Papp [2] was 133 ×10⁻⁶ cm/s, the solubility kinetic at 18 h [4] was 0.94 µM (≈ 0.35 µg/mL) and the EC50 [5] was > 25 µM. For the same compound, the EC50 [6] was > 25 µM, the EC50 [7] was > 25 µM and the EC50 [8] was > 25 µM. It also gave an EC50 [9] of 18 µM.
In the case of `C=CC(=O)Nc1cccc(-c2nc3ccccc3s2)c1`, the Papp [2] is reported as 797 ×10⁻⁶ cm/s, the solubility kinetic at 18 h [4] is reported as 0.18 µM (≈ 0.0505 µg/mL) and the EC50 [5] is reported as > 25 µM. The EC50 [6] was > 25 µM, the EC50 [7] was > 25 µM and the EC50 [8] was > 25 µM. The EC50 [9] was > 33 µM.
For `O=C(Nc1ccc(Cl)cc1)c1cc([N+](=O)[O-])ccc1Cl`, the Papp [2] was 536 ×10⁻⁶ cm/s, the solubility kinetic at 18 h [4] was 3 µM (≈ 0.933 µg/mL) and the EC50 [5] was > 25 µM. For the same compound, the EC50 [6] was > 25 µM, the EC50 [7] was > 25 µM and the EC50 [8] was > 25 µM. The EC50 [9] was 0.92 µM.
With `O=C(Nc1cccc(-c2nc3ccccc3s2)c1)c1cccnc1Cl` the Papp [2] was 677 ×10⁻⁶ cm/s, the solubility kinetic at 18 h [4] was 0.52 µM (≈ 0.19 µg/mL) and the EC50 [5] was > 25 µM. For the same compound, the EC50 [6] was > 25 µM, the EC50 [7] was > 25 µM and the EC50 [8] was > 25 µM. The EC50 [9] was 25 µM.
For `O=C(Nc1cccc(-c2nc3ccccc3s2)c1)c1ccnc(Cl)c1`, the Papp [2] was 478 ×10⁻⁶ cm/s, the solubility kinetic at 18 h [4] was 0.74 µM (≈ 0.271 µg/mL) and the EC50 [5] was > 25 µM. The EC50 [6] was > 25 µM, the EC50 [7] was > 25 µM and the EC50 [8] was > 25 µM. The EC50 [9] was 20 µM.
For `COc1ccc(-c2nc3ccccc3o2)cc1NC(=O)c1cnccc1Cl`, the Papp [2] was 391 ×10⁻⁶ cm/s, the solubility kinetic at 18 h [4] was 1.68 µM (≈ 0.638 µg/mL) and the EC50 [5] was > 25 µM. The EC50 [6] was > 25 µM, the EC50 [7] was > 25 µM and the EC50 [8] was > 25 µM. For the same compound, the EC50 [9] was 0.2 µM.
In the case of `O=C(Nc1ccc(F)c(-c2nc3ccccc3s2)c1)c1cnccc1Cl`, the half-life [11] is reported as > 4 h, the half-life [12] is reported as > 4 h and the EC50 [1] is reported as 0.038 µM. It also gave a Papp [2] of 21 ×10⁻⁶ cm/s, an EC50 [3] of 0.018 µM and a solubility kinetic at 18 h [4] of 0.08 µM (≈ 0.0307 µg/mL). For the same compound, the EC50 [5] was > 25 µM, the EC50 [6] was > 25 µM and the EC50 [7] was > 25 µM. For the same compound, the EC50 [8] was > 25 µM and the EC50 [9] was 0.12 µM.
